Reference: the RNAGym collection of RNA variant scans (doi:10.1126/science.aae0568)
This sample holds only a part of the variants without activity.

B1: tRNA (parent)
chain: GUUCCGUUGGCGUAAUGGUAACGCGUCUCCCUCCUAAGGAGAAGACUGCGGGUUCGAGUCCCGUACGGAACG

Variants of: B1
Assay: yeast fitness relative to wild type (ratio to wild type); higher = fitter; tRNA-Arg(CCU), competitive growth, 37 C, YPD
Outline: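 A pool of Saccharomyces cerevisiae strains, each with a tRNA-Arg(CCU) gene variant at the native genomic locus, was competed in YPD at 37°C for 24 hours across six parallel replicates. The variants had been chemically synthesised at a 3% per-site mutation rate over 69 sites, and gene amplicons before and after competition were read by 100-nucleotide paired-end sequencing. Darwinian fitness relative to wild type rested on changes in genotype frequencies. Genotypes required ≥ 100 starting reads, and estimates < 0.5 were set to 0.5.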

Variant | yeast fitness
U3C G38A A45C | ≤ 0.5
C4A A65U | 0.719
C4A A65G | 0.946
U3C C11G C34G A36C G52A C60G | ≤ 0.5
C4A C5A C22A U28G C33G A57G | ≤ 0.5
C4A C29U G67A A70U | ≤ 0.5
C4A C31U C34A A40G | ≤ 0.5
U3G U59C | 0.888
U3C C11U U19A A43U U59A G63A | ≤ 0.5
U3C C27G U28A | ≤ 0.5
C4A G17A C24G G63C | 0.64
U3G A14C C24G A36G | ≤ 0.5
C4A C5U C30U A45G | 0.516
U3C G23A C27G C33A | ≤ 0.5
C4A G9A G18C C22A A69C | ≤ 0.5
C4A C31G C62G G68C | ≤ 0.5
U3C C34G A40C A43U | ≤ 0.5
C4A C22U C33G A45C U47C U53G A69C | ≤ 0.5
C4A A14U C34G C55U A65C | ≤ 0.5
C4A G9A C22A C27G U54A | ≤ 0.5
U3C C46A G67A A70C | 0.556
C4A A20G | 0.859
U3C G9A A15U C30A A42G | 0.506
U3C U13A C31U G41A A57C A70U | ≤ 0.5

Variant | yeast fitness
C4A C29G A37C U54A | ≤ 0.5
U3C U16A | 0.936
C4A C27G C46U | 0.636
U3C C22A G67A | 0.667
U3C U47A U53C | ≤ 0.5
C4A C5U C34U U64G | 0.576
C4A C46G C61A | 0.522
C4A C5G U53A | ≤ 0.5
U3G U13C C33G | ≤ 0.5
C4A A20C C27U G50A | 0.597
U3C C46A | 0.912
U3C C46G | 0.912
U3C U16G C29U C46U G67C A69U | ≤ 0.5
U3C G9A C61U | 0.827
C4A G10A C31A | ≤ 0.5
U3G A43U C62U | 0.727
C4A | 0.998
U3G U28A C33U A36G C66A | ≤ 0.5
U3C G48C | 0.817
U3C G48A | 0.952
U3C G6C A14U A20G G25A G38A U47A C60G A70G | ≤ 0.5
C4A G6A A40G U53G C62G C66U | 0.6
U3G U16C G39C A45C C49G C62G | ≤ 0.5
C4A C5U G39C A42C | ≤ 0.5

Variant | yeast fitness
U3G A15G C34A A70G | 0.555
U3C G9A C62G | 0.681
C4A C46U C55U | ≤ 0.5
C4A A42U A57U G58C | ≤ 0.5
U3C G12A A57C C61A A69C | ≤ 0.5
C4A C5U C22U C34A | 0.576
U3C C66A | 0.711
U3C C66U | 0.904
U3C C24U | 1.01
C4A C11G C31U G38C G52A C66G | 0.649
U3G A20C A21G C61A | ≤ 0.5
U3C G25A A65C | 0.732
C4A G17A C62A | ≤ 0.5
C4A A42U A69U | 0.625
U3C U8A U19A U54G | ≤ 0.5
U3G U32C | 0.86
U3C G25C C49U | 0.758
U3C C27U C33U C61A | ≤ 0.5
C4A G9A C22A C27G | ≤ 0.5
U3G C49G G56A | ≤ 0.5
U3G A43U U54A A57C | 0.588
U3G U54G A57C | ≤ 0.5
C4A G12C U19C C24G A43U C61A | 0.502
C4A C22G C55G G63C | ≤ 0.5

Variant | yeast fitness
U3G C66U | 0.699
U3C C11A C31A C49G G58C | ≤ 0.5
C4A C22U A40G A43U C46G C49G C62U | 0.527
U3C C31U G52A | 0.671
C4A A14G U64A A70C | ≤ 0.5
U3G A20C A43U C55A A65U A70G | ≤ 0.5
U3G G38A C60A | ≤ 0.5
C4A C31U G44A A45U | 0.574
U3C C5U U8C U13C C29U C46A A65U C66A | ≤ 0.5
U3G C5G G10A C30G C31G C49A C60U G67A | ≤ 0.5
C4A C5U U8C | ≤ 0.5
C4A C55G C61U | ≤ 0.5
U3C G10U U26C A42U | ≤ 0.5
U3C C11G A21U G56A | ≤ 0.5
U3G A14G | 0.907
C4A C27U A42U C62U | ≤ 0.5
C4A A20C C29A | ≤ 0.5
C4A A37C | 0.707
U3G C5A C34A | ≤ 0.5
C4A C11U U32A G38C U47A U53G | 0.56
U3C G18A U53A U54G G67U | ≤ 0.5
U3C C31U A36U G39C | ≤ 0.5
U3C C24A C66U | ≤ 0.5
C4A G6A G67U | ≤ 0.5

Variant | yeast fitness
U3C C31A C49A | ≤ 0.5
C4A C5U C24U U53A A65G | ≤ 0.5
U3C G9C C11U C30G A43C U59A G67C A69C | ≤ 0.5
C4A C11U A21U G23A | ≤ 0.5
U3G A20C G44C C61U | 0.606
C4A A42G C60G | 0.53
U3G C4G A70C | ≤ 0.5
U3C G9A U13G U26C | ≤ 0.5
U3C G23C C30A G38C | ≤ 0.5
C4A C31G C46U | 0.677
C4A A21U | 0.676
C4A C5G C24U G25A A57U | ≤ 0.5
U3C U13C U19A C22U G68C | ≤ 0.5
C4A C5U C22U C34A C49G | ≤ 0.5
U3G G41C G51C A57G | ≤ 0.5
U3G A37U G63A C66U | ≤ 0.5
C4A C11A U13C A70U | ≤ 0.5
U3C C5U U7G C22U C27G G58A | ≤ 0.5
C4A C22A | 0.706
C4A C22G G51C A65C | 0.731
C4A C24U C46U C55A C66U | ≤ 0.5
U3C G12A C46U G52C | ≤ 0.5
U3C C11G G63U | ≤ 0.5
U3C C24G C31U C55A | ≤ 0.5

Variant | yeast fitness
U3G G51A | 0.701
C4A C27U U28G C33G A36G G56C | ≤ 0.5
U3G U8A C31A G52A | ≤ 0.5
U3G G6A U8C | ≤ 0.5
C4A A14U A20C U28G G58C C61A | ≤ 0.5
C4A A20C A42U C66U | ≤ 0.5
C4A C11G U13G G25A C62U G63A | ≤ 0.5
U3G A45G U54C | 0.678
C4A G17A G41A U54A A57C | ≤ 0.5
C4A C33G U47A | 0.625
U3G A36G G52A C66A A69U | ≤ 0.5
U3C C31U A57G | 0.778
C4A G17A C27G G63A | ≤ 0.5
C4A C24A G51C | 0.595
C4A C5A C11G A15U U19C A21U | ≤ 0.5
C4A A15G G17A C33U G39C C55A G67C | ≤ 0.5
C4A A21G C60G G67A | ≤ 0.5
U3C G17C C22A C24G U28C C33A | ≤ 0.5
U3C U16G G18A A43C U53A | ≤ 0.5
U3C C34A G44C C46U G51A | ≤ 0.5
C4A G17A G51C | ≤ 0.5
C4A C66A | 0.569
C4A A14U A20C U28G A42G | ≤ 0.5
U3C G25C G38A A42C G52A C62U | ≤ 0.5

Variant | yeast fitness
C4A C33U | 0.754
U3C G41A U53G U59A C62G | ≤ 0.5
C4A A14G A36U A57U | 0.953
C4A C27G A42G U53A | ≤ 0.5
C4A C11G C34U | ≤ 0.5
U3G U8C A15U G25A C49A | ≤ 0.5
C4A C33A C60A | ≤ 0.5
U3C U19G C27G C34A A42U | ≤ 0.5
C4A C5G A57U G68U | 0.575
C4A A15U G18C C55U G56C G67A | ≤ 0.5
C4A C5A A20U | 0.605
U3G C5G A20C C61U | ≤ 0.5
U3C G48A G67C | 0.653
U3C C27G A45C | ≤ 0.5
U3C G17A | 0.831
C4A C5U C29G C33U U59G A69C | 0.533
U3G C33U A42G A57U C61A | ≤ 0.5
C4A A36C A57G A65U | ≤ 0.5
U3C U13A | 0.983
U3C U13G | 1.04
C4A G6A G68A | ≤ 0.5
U3C G58A | 0.922
U3G U8A C24A G56C | ≤ 0.5
